From PubChem BioAssay
A selection: hits, their analogues and other compounds. The true share with any hit is near 2.6%.
Runt-CBFb FRET: blocks binding of human RUNX1 Runt domain to CBFb. Q01196+Q13951. Cerulean-Runt/Venus-CBFb FRET ratio 530/480, 1 h. inhibition, % at 20 µM. 220,000 tested, 0.46% active. AID 1496;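 active = inhibition over about 50% at 20 µM in the single-dose screen, limit read from the data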;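 also: 0% = DMSO wells and 100% = excess unlabeled CBFb competitor control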
Target sequence (Q01196 whole entry, looked up, the tested form may be a part): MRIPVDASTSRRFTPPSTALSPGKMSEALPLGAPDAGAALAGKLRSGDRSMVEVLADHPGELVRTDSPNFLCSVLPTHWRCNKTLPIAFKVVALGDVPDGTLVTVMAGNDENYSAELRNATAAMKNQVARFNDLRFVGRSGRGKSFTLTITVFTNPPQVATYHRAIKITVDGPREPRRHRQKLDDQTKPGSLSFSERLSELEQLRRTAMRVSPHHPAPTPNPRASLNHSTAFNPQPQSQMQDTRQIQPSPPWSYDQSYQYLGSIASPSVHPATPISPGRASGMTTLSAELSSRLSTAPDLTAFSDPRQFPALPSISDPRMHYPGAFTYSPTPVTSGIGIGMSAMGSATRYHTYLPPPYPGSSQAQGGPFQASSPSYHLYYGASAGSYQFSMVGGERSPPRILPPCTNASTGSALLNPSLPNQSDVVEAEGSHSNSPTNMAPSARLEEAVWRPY
Target sequence (Q13951 whole entry, looked up, the tested form may be a part): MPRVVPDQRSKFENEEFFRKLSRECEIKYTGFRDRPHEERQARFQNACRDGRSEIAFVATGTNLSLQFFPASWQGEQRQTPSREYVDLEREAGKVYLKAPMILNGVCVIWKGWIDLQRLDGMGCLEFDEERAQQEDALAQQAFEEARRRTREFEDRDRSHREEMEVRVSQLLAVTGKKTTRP
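Assay system: Cerulean-tagged RUNX1 Runt domain (FRET donor) fusion protein / Amount: 100 nM each of Venus-CBFb and Cerulean-Runt domain / Medium: Tris buffer pH 7.5 with salts and BSA / Also added: Venus-CBFb 100 nM / Schedule: 1 h complex formation plus 1 h compound treatment, room temperature / Signal: FRET fluorescence / Read-out: loss of energy transfer signal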
VIM-2 inh: inhibitors of Pseudomonas aeruginosa VIM-2 metallo-beta-lactamase; purified VIM-2, nitrocefin hydrolysis, epi-absorbance fluorescence; inhibition, % at 5.6 µM; 290,000 tested, 0.89% active; AID 1527;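 active = inhibition above the mean of all tested compounds plus 3 SD, cutoff set per screening run, cut at about 7.5% in these data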;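 also: red hydrolysis product quenches plate fluorescence so inhibitors raise well fluorescence; 0% = enzyme with DMSO and 100% = DMSO without enzyme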
Runt-SMMHC FRET: inhibitors of human RUNX1 Runt domain binding to CBFb-SMMHC; Q01196+Q13951; Cerulean-Runt/Venus-CBFb-SMMHC FRET ratio 530/480, 1 h; inhibition, % at 20 µM; 220,000 tested, 0.74% active;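 active = mean inhibition across duplicate retests at 20 µM reaching about 50%, limit read from the data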;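 also: 0% = DMSO wells and 100% = wells with excess untagged CBFb-SMMHC; inhibitors lower the FRET ratio by blocking Runt binding to CBFb-SMMHC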
RanGTP-Impb inh: inhibitors of RanGTP-importin-beta interaction, primary screen, biochemical, FRET, CFP-Ran, YFP-importin-beta, homogeneous; inhibition, % (no concentration beside the values); cell-free CFP-Ran/YFP-importin-beta FRET ratio; 300,000 tested, 1.1% active;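 active = more than half of the replicate wells show a fall in the fluorescence ratio signal beyond about 16%, limit read from the data, passing the limit was not always enough; inconclusive = exactly half of the replicate wells pass the set limit; inactive = fewer than half of replicates pass the limit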;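 also: 0% = DMSO wells and 100% = Ran loaded with GDP instead of GTP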
IMP-1 inh-1: blocks Pseudomonas aeruginosa IMP-1 metallo-beta-lactamase; purified IMP-1, nitrocefin hydrolysis, epi-absorbance fluorescence; 290,000 tested, 0.45% active; inhibition, % at 5.6 µM; AID 1556;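 active = inhibition above the mean plus 3 SD of all compounds in the same screening run, cut at about 4.5% in these data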;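 also: 0% = IMP-1 with DMSO and 100% = DMSO wells lacking enzyme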
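System: Purified recombinant IMP-1 metallo-beta-lactamase enzyme | Measured by: Fluorescence quenching readout, ex 480/em 530 nm | Replication: Singlicate | Incubation: 15 min preincubation plus 25 min reaction at 25 °C | Evaluation: Percent inhibition from optical density relative to buffer-blank wells | Benchmarks: DMSO with and without IMP-1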
IMP-1 inh-2: blocks IMP-1 metallo-beta-lactamase in VIM-2 selectivity screen. shares compounds with VIM-2 inh. 1,300 tested, under 10 active. purified IMP-1, nitrocefin hydrolysis, epi-absorbance fluorescence. AID 1856. inhibition, % at 5.6 µM; call rule not given here;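 also: 0% = enzyme with vehicle and 100% = vehicle without enzyme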
VIM-2 FRET ctr: VIM-2 FRET inhibition, artifact counter-screen; shares compounds with VIM-2 inh; purified VIM-2, CCF2 FRET substrate hydrolysis; inhibition, % at 5.6 µM; 1,300 tested, 23% active; AID 1857;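 active = inhibition above the mean of all tested compounds plus 3 SD, cut at about 19% in these data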;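 also: 0% = VIM-2 plus DMSO and 100% = no enzyme wells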
TEM-1 counter: blocks E. coli TEM-1 beta-lactamase in VIM-2 selectivity screen | shares compounds with VIM-2 inh | Purified TEM-1, nitrocefin hydrolysis, epi-absorbance fluorescence | inhibition, % at 5.6 µM | 1,300 tested, 3% active | AID 1866;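 active = inhibition above that campaign's mean inhibition plus 3 SD, cut at about 0.46% in these data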;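 also: 0% = TEM-1 with DMSO and 100% = TEM-1 with 100 µM potassium clavulanate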
VIM-2 confirm 2: confirmation of P. aeruginosa VIM-2 metallo-beta-lactamase inhibitors; AID 2187; 1,300 tested, 96% active; inhibition, % at 5.6 µM; purified VIM-2, nitrocefin hydrolysis, epi-absorbance; shares compounds with VIM-2 inh;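 active = inhibition of the VIM-2 beta-lactamase enzyme above about 11% from the earlier first-round screen, limit read from the data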;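 also: 0% = VIM-2 with DMSO and 100% = buffer wells without enzyme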
Numbers without * were called inactive; ? = inconclusive; / = not tested or not shown.

SMILES	Runt-CBFb FRET	VIM-2 inh	Runt-SMMHC FRET	RanGTP-Impb inh	IMP-1 inh-1	IMP-1 inh-2	VIM-2 FRET ctr	TEM-1 counter	VIM-2 confirm 2
CN(C)/C=N/c1nc2nccc(-c3ccc(F)cc3)n2n1	2	0	-1	-3	-2	/	/	/	/
S=c1[nH]nc(-c2ccccc2)n1C1C=CCCC1 (stereo not given)	6	15*	12	3	-4	-3	44*	-8	26*
CCn1c(SCC(N)=O)nnc1-c1cc2c(C)nn(-c3ccccc3)c2s1	-3	15*	2	-2	-5	-3	9	-6	27*
CN(CCNC(=O)c1cc2c(=O)n(C)c3ccccc3c2n1C)Cc1ccccc1	-3	17*	-2	?	-1	-4	2	-8	26*
Cc1n[nH]c(=S)n1-c1cccc(Cl)c1	6	14*	11	3	-1	-3	36*	-7	23*
CN(C(=O)COC(=O)C1CSC2(C)CCC(=O)N12)c1ccccc1 (stereo not given)	/	/	/	11	/	/	/	/	/
CCN(CC)CCCNc1nc(-n2nc(C)cc2C)nc2sc3c(c12)CC(C)(C)OC3	2	4	0	-2	-4	/	/	/	/
COC/C=C/C1=CC2=CC(=O)C(C)(OC(=O)c3cnc4ccccc4n3)C(=O)C2=CO1 (stereo not given)	/	/	/	-16	/	/	/	/	/
Cc1cc(NCCCn2ccnc2)n2ncc(-c3ccc(Cl)cc3)c2n1	-5	35*	-3	3	-1	-2	-22	-6	50*
Oc1ccc2ccccc2c1C=NC1CCCCC1	4	-3	2	-1	-4	/	/	/	/
COc1ccc2c(c1)oc(=O)c1ccccc12	-1	8.3*	-5	4	0	-3	0	-6	15*
Cc1nc(-c2ccccn2)nc(N2CCOCC2)c1Cl	1	18*	1	-2	-12	-3	-23	-5	30*
Cc1ccc(S(=O)(=O)Oc2ccc(C3C4=C(CCCC4=O)OC4=C3C(=O)CCC4)cc2)cc1	/	0	-6	1	-1	/	/	/	/
COc1cccc(-c2nnc3sc(-c4ccccn4)nn23)c1	-3	15*	2	-2	-3	-4	-2	-7	23*
O=C(COC(=O)c1cc(F)cc(F)c1)NCCCc1ccccc1	/	-3	/	-1	-1	/	/	/	/
O=C(Nc1nnc(CSCc2ccccc2F)s1)c1cccc([N+](=O)[O-])c1	4	5	3	3	0	/	/	/	/
CCCN1CCN(C(=O)C(C)n2nc(C)c3sc4ccccc4c3c2=O)CC1 (stereo not given)	/	29*	/	-2	-3	-2	-4	-5	36*
Cn1c(=O)n(C)c2cc(/C=N/N=C3/NC(=O)C(CC(=O)O)S3)ccc21 (stereo not given)	-2	22*	0	2	-4	-1	7	-4	37*
C=C(c1cccc2ccccc12)P(=O)(O)O	1	35*	-5	-1	0	-3	62*	-6	44*
CC1(C)Cc2c(C#N)c(N3CCN(C(=O)c4ccco4)CC3)nc(-c3ccco3)c2CS1	-8	-4	-40	10	-2	/	/	/	/
COC(=O)c1oc2nc(C)cc(C)c2c1N	1	15*	1	-6	4	-3	0	-6	14*
Cc1c(OCC(=O)Nc2cccnc2)ccc2c3c(c(=O)oc12)CCC3	/	24*	/	1	-2	-4	-1	-16	35*
CCOc1ccccc1N1CC(C(=O)N(Cc2nnc(-c3ccccc3Cl)o2)C2CC2)CC1=O (stereo not given)	/	/	/	2	/	/	/	/	/
O=C(CC1Nc2cccc3cccc(c23)NC1=O)Nc1ccccc1 (stereo not given)	-5	1	-61	-4	-2	/	/	/	/
CN1CCN(C(=O)CCCN2C(=O)/C(=C/c3ccccc3)SC2=S)CC1	/	16*	/	0	2	0	-3	-1	25*
SMILES	Runt-CBFb FRET	VIM-2 inh	Runt-SMMHC FRET	RanGTP-Impb inh	IMP-1 inh-1	IMP-1 inh-2	VIM-2 FRET ctr	TEM-1 counter	VIM-2 confirm 2
CS(=O)(=O)N1CCN(c2ccc(NC(=O)c3cc4ccccc4o3)cc2)CC1	/	0	/	1	-2	/	/	/	/
COc1cc2c(=O)n(CC3CCCO3)c(=O)n(CC(=O)Nc3ccccc3)c2cc1OC (stereo not given)	/	-1	/	1	-5	/	/	/	/
CCCc1cc(=O)oc2cc(C)cc(OCC(=O)NCCCn3ccnc3)c12	/	24*	/	-1	-4	-2	-9	-5	39*
CCCN(CC(=O)Nc1ccc(C(N)=O)cc1)CC(=O)Nc1ccc(F)c(F)c1F	/	-1	/	0	1	/	/	/	/
Cc1cccc(-n2c(C)n[nH]c2=S)c1C	6	12*	0	-1	-3	-4	40*	-6	24*
CN(C)CCCSc1nc(-c2ccccc2)nc2c1CCC2	1	35*	-1	1	1	-2	3	-7	57*
O=C(CNC(=O)c1cccs1)OCc1c(F)cccc1Cl	/	-3	/	-2	-5	/	/	/	/
COc1ccc(NC(=O)CSc2nccn2Cc2ccco2)cc1OC	/	-1	/	3	-5	/	/	/	/
COc1cc(SC)ccc1C(=O)Nc1ccc2ncccc2c1	/	-1	/	-2	-2	/	/	/	/
O=C(Cc1cccc(C(F)(F)F)c1)NCc1cccnc1	/	-3	/	-4	-4	/	/	/	/
CCc1noc(C)c1C(=O)N(Cc1ccccc1)c1c(N)n(CCOC)c(=O)[nH]c1=O	/	/	/	4	/	/	/	/	/
O=C1C(=O)N(Cc2cccnc2)C(c2ccccn2)/C1=C(/O)c1ccccc1 (stereo not given)	-3	44*	-1	4	0	-4	62*	-4	50*
Cc1cc(=O)oc2c(C)c(OCC(=O)NCCCn3ccnc3)ccc12	/	19*	/	0	-3	-3	-6	-8	35*
Cn1c(=O)n(C)c2cc(/C=N/n3cnnc3)ccc21	/	15*	-3	-2	-3	-3	1	-6	45*
Cc1ccc(/C=N/NC(=O)c2nnn(-c3nonc3N)c2-c2ccc3c(c2)OCO3)s1	/	-2	/	0	0	/	/	/	/
CNC(=O)c1cc2c(=O)n3cccc(C)c3nc2n(C(C)C)c1=N	19	12*	60*	184*	1	-3	-92	-6	26*
CCSS(=O)(=O)c1cccc2cccnc12	20	23*	3	2	-2	-4	-7	-4	29*
COc1ccc(C(=O)NC2CCCc3ccccc32)cc1OC1CCN(C(C)=O)CC1 (stereo not given)	/	-3	/	-1	-2	/	/	/	/
